The text below walks through data of ChEMBL document CHEMBL1138791, “Acyl sulfonamide anti-proliferatives: benzene substituent structure-activity relationships for a novel class of antitumor agents” (J Med Chem, 2004).

One assay has as its system SW-620. Put plainly: Growth inhibitory activity against human colon SW620 cell line. It counts as functional. The procedure, abridged:
(§1)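 Cell-line screen run at NCI by published procedures. […] The mean graph midpoint is taken across all human cancer cell lines successfully tested.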

Another assay concerns MCF7. The assay can be described thus: Growth inhibitory activity against human breast MCF-7 cell line. The assay is classed as functional. The procedure, abridged: as §1
Assay [1] concerns Panel (Carcinoma cell lines). Put plainly: Mean graph mid point value for cytotoxic activity against human cancer cell lines was determined. The assay is classed as functional. The procedure, abridged: as §1
A short description of assay [2]: Diameter of zone of inhibition for cell colony formation of normal fibroblast at the dose of 200 ug; Range is 0-11. The assay is classed as functional, Homo sapiens. The gist of the method: (§2)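 Soft agar disk diffusion: leukemia (L1210), solid tumor (HCT116, or colon H15) and normal fibroblast cells seeded in soft agar in separate 60 mm dishes. Compound applied to a filter paper disk (dose in μg/disk) set on the agar. Colony-formation inhibition zones read after 6–7 days at 37 °C. 200 zone units = 6.5 mm; 950 = total inhibition; a range marks partial colony shrinkage. n > 2 unless noted.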

The next assay concerns HT-29. The assay can be described thus: Growth inhibitory activity against human colon HT-29 cell line. It counts as functional. The procedure, abridged:
as §1

The test system of assay [3] is HCT-116. Put plainly: Growth inhibitory activity against human colon HCT116 cell line. The assay is classed as functional. The gist of the method: as §1
A further assay concerns HL-60. The assay can be described thus: Growth inhibitory activity against human leukemia HL-60 (TB) cell line. It counts as functional. Details: unit not given here.
In the next assay the test system is RXF 393. The assay can be described thus: Growth inhibitory activity against human renal RXF-393 cell line. It counts as functional. The gist of the method: as §1
The subject of assay [4] is HCT-116. The assay can be described thus: Diameter of zone of inhibition for cell colony formation of solid tumor HCT116 at the dose of 200 ug. It counts as functional, Homo sapiens. The gist of the method:
(§3)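 HCT116, L1210 leukaemia and normal fibroblast cells were seeded in soft agar in separate 60 mm dishes. The compound was applied to a filter-paper disk laid on the agar. Colony-formation inhibition zones were read after 6–7 days at 37 °C and expressed in zone units (200 units = 6.5 mm; 950 = total inhibition; 0 = none). n > 2 unless otherwise indicated.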

In a further assay the test system is NCI-H522. Put plainly: Growth inhibitory activity against human lung NCI-H522 cell line. The assay is classed as functional. The gist of the method: as §1
Assay [5] deals with L1210. The assay can be described thus: Diameter of zone of inhibition for cell colony formation of L1210 leukemia cell lines at the dose of 200 ug. It counts as functional, Mus musculus. The gist of the method: as §2
Assay [6] relates to Mus musculus. The assay can be described thus: Tumor growth delay of human HCT116 colorectal carcinoma in mice after intravenous administration at dose of 128 mg/kg. It counts as functional. The procedure, abridged: (§4)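 Female nude mice were implanted with HCT116 tumour tissue from donor mice and randomized once tumours averaged 100 mm3. The sodium salt in saline (pH 7.4) was given by iv bolus on days 1–5 and 8–12. Tumour volumes were recorded twice weekly. TGD = T − C, the time to reach 500 mm3 taken from a fitted tumour-growth model.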

Assay [7] has as its system Mus musculus. The assay can be described thus: Tumor growth delay of human HCT116 colorectal carcinoma in mice after intravenous administration at dose of 85 mg/kg. It counts as functional. The procedure, abridged:
as §4

The test system of assay [8] is Mus musculus. Put plainly: Tumor growth delay of human HCT116 colorectal carcinoma in mice after intravenous administration at dose of 64 mg/kg. It counts as functional. The procedure, abridged: as §4
In assay [9] the test system is L1210. Put plainly: Diameter of zone of inhibition for cell colony formation of leukemia L1210 at the dose of 190 ug. The assay is classed as functional, Mus musculus. The gist of the method:
as §2

Assay [10] in a line: Diameter of zone of inhibition for cell colony formation of normal fibroblast at the dose of 190 ug; Range is 0-.975. The assay is classed as functional, Homo sapiens. The gist of the method: as §2
The test system of assay [11] is HCT-116. The assay can be described thus: Diameter of zone of inhibition for cell colony formation of solid tumor HCT116 at the dose of 190 ug. The assay is classed as functional, Homo sapiens. The procedure, abridged: as §2
The test system of assay [12] is L1210. The assay can be described thus: Diameter of zone of inhibition for cell colony formation of leukemia L1210 at the dose of 200 ug. The assay is classed as functional, Mus musculus. The gist of the method: as §2
Assay [13] is described as follows: Diameter of zone of inhibition for cell colony formation of normal fibroblast at the dose of 200 ug; Range is 0-4.875. It counts as functional, Homo sapiens. The procedure, abridged: as §2
A short description of assay [14]: Diameter of zone of inhibition for cell colony formation of normal fibroblast at the dose of 210 ug; Range is 0-11.375. It counts as functional, Homo sapiens. The procedure, abridged: as §2
The nature of assay [15]: Diameter of zone of inhibition for cell colony formation of solid tumor H15 at the dose of 210 ug. It counts as functional, Homo sapiens. The procedure, abridged:
as §2

For assay [16], the system named is Mus musculus. Put plainly: Tumor growth delay of human HCT116 colorectal carcinoma in mice after intravenous administration at dose of 63 mg/kg. It counts as functional. The procedure, abridged: as §4
Assay [17] relates to L1210. The assay can be described thus: Diameter of zone of inhibition for cell colony formation of leukemia L1210 at the dose of 210 ug. It counts as functional, Mus musculus. The procedure, abridged: as §2
The subject of assay [18] is Mus musculus. The assay can be described thus: Tumor growth delay of human HCT116 colorectal carcinoma in mice after intravenous administration at dose of 32 mg/kg. The assay is classed as functional. The procedure, abridged: as §4
Assay [19] can be described thus: Diameter of zone of inhibition for cell colony formation of normal fibroblast at the dose of 210 ug; Range is 0-2.6. The assay is classed as functional, Homo sapiens. The gist of the method: as §2
Assay [20] concerns HCT-116. The assay can be described thus: Diameter of zone of inhibition for cell colony formation of solid tumor HCT116 at the dose of 210 ug. The assay is classed as functional, Homo sapiens. The gist of the method:
as §3

Assay [21] in a line: Diameter of zone of inhibition for cell colony formation of normal fibroblast at the dose of 190 ug; Range is 0-2.275. It counts as functional, Homo sapiens. The gist of the method: as §2

As to `O=C(NS(=O)(=O)c1ccc(Cl)cc1)c1ccc(Cl)cc1Cl`, the GI50 was found to be 39.6 µM with SW-620; 1.5 µM in the assay on MCF7; 54.8 µM in the assay with HT-29; 5.3 µM with HCT-116 [3]; 34.7 in the assay with HL-60; 11 µM with RXF 393. This compound also returned a GI50 in the assay on NCI-H522 of 8.6 µM. Further, in [1], the MGM came out at 26.3. The Inhibition in assay [2] came to 11 mm; in the assay with HCT-116 [4], 19.5 mm; in the assay with L1210 [5], 6.5 mm.

With `O=C(NS(=O)(=O)c1ccccc1)c1ccc(Cl)cc1Cl`, the GI50 turned out to be 8.6 µM in the assay on SW-620; 18.9 µM in the assay on MCF7; 52 µM in the assay on HT-29; 5.4 µM in the assay with HCT-116 [3]; 32.9 with HL-60; 4.3 µM in the assay with RXF 393. The same compound returned a GI50 in the assay on NCI-H522 of 18.7 µM. Moreover, the Growth delay with Mus musculus [6] was found to be 22 days; with Mus musculus [7], 15 days; with Mus musculus [8] it was 14 days. Further, the MGM in [1] came to 33.1.

In the case of `O=C(NS(=O)(=O)c1ccc(Cl)cc1)c1cccc(Br)c1`, the results for the Inhibition (in the assay on L1210 [9]; in assay [10]; with HCT-116 [11]) were 6.82 mm, 0.97 mm and 10.4 mm, respectively.

`O=C(NS(=O)(=O)c1ccc(Cl)cc1)c1ccc(Cl)c(Cl)c1`: the Inhibition in the assay with L1210 [12] is 6.5 mm; with HCT-116 [4], 13 mm; in [13] it was 4.87 mm.

As to `O=C(NS(=O)(=O)c1ccc(Cl)cc1)c1ccc(Br)cc1Cl`, the Inhibition in [14] came out at 11.37 mm; in assay [15], 14.95 mm; in the assay with L1210 [17], 6.5 mm. The Growth delay in the assay on Mus musculus [16] was 23 days; in the assay on Mus musculus [18], 12 days.

For `O=C(NS(=O)(=O)c1ccc(Cl)cc1)c1cc(Cl)cc(Cl)c1`, the Inhibition in assay [19] came to 2.6 mm; in the assay on HCT-116 [20], 10.72 mm; with L1210 [17], 4.87 mm.

In the case of `O=C(NS(=O)(=O)c1ccc(Cl)cc1)c1ccc(Cl)cc1`, the Inhibition in the assay with L1210 [9] amounted to 5.85 mm; in [21], 2.27 mm; with HCT-116 [11], 10.72 mm.
